In ChEMBL document CHEMBL1125564, “Selective, centrally acting serotonin 5-HT2 antagonists. 2. Substituted 3-(4-fluorophenyl)-1H-indoles” (J Med Chem, 1992) one finds IC50 and ED50 data, which are given here for 20 compounds.

The target of assay [1] is T1, Alpha-1A adrenergic receptor (Rattus norvegicus, UniProt P43140).
T1 sequence (P43140 whole entry): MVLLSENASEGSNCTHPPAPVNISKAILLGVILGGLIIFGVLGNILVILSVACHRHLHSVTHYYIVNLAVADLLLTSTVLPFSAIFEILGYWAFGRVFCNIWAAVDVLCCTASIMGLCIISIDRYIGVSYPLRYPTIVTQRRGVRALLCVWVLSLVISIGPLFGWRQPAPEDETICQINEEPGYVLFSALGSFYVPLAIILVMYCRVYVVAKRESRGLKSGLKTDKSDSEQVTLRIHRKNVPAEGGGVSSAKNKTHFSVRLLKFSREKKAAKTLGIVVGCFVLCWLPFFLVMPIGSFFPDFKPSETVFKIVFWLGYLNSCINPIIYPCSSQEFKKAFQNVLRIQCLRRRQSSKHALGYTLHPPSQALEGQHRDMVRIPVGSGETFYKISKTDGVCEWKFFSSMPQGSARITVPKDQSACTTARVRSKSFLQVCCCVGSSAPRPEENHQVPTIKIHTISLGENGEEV
Kind of assay: Displacement of [3H]prazosin from Alpha-1 adrenergic receptor in whole rat brain membranes. The format is cell membranes. The essentials:
(§1)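 Two full concentration curves per compound, five concentrations in triplicate covering three decades. IC50 read from log-concentration curves, given as logarithmic mean of at least two determinations. Ratios beyond 3 × SD prompted extra runs, with outliers discarded.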

The target of assay [2] is Serotonin 2 (5-HT2) receptor (Rattus norvegicus, UniProt P30994+P08909+P14842). Kind of assay: Displacement of [3H]ketanserin from 5-hydroxytryptamine 2 receptor in rat cortical membranes. The format is cell membranes, Membrane. The essentials:
as §1

In a further assay the target is D(2) dopamine receptor (Rattus norvegicus, UniProt P61169). Kind of assay: Displacement of [3H]spiperone from Dopamine receptor D2 rat striatal membranes. The format is cell membranes, Membrane. The gist of the method:
as §1

Assay [3] has as its system Rattus norvegicus. Kind of assay: Compound was evaluated for the inhibition of pergolide-induced reactions after 2 hr (administered subcutaneously). The format is functional. The following applies: sc. The gist of the method:
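Male Wistar rats with unilateral 6-OHDA lesions; test compound given sc 2 h before pergolide (0.05 μmol/kg, sc) to induce contralateral circling. Each dose scored as percent of the rat's mean control sessions 1 week before and 1 week after the test, at least four rats per dose. ED50 by log-probit analysis.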

Assay [4] deals with Rattus norvegicus. Kind of assay: Compound was evaluated for the inhibition of quipazine-induced head twitches after 24 hr (administered perorally). The format is functional. The settings on record: po. The gist of the method: (§2)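 Male Wistar rats (Mol:Wist, SPF, 170–270 g), at least four per dose, dosed sc or po 2 or 24 h before quipazine (15 μmol/kg, sc). Head twitches counted 30–40 min after quipazine and expressed as percent of a quipazine-treated control group. ED50 by log-probit analysis.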

The subject of assay [5] is Rattus norvegicus. Kind of assay: Compound was evaluated for the inhibition of quipazine-induced head twitches after 2 hr (administered subcutaneously). The following applies: sc. The format is functional. The gist of the method:
as §2

Assay [6] relates to Rattus norvegicus. Kind of assay: Compound was evaluated for the inhibition of quipazine-induced head twitches after 24 hr (administered subcutaneously). The format is functional. The settings on record: sc. The gist of the method: as §2

Molecules are shown by their SMILES.

Sequence of D(2) dopamine receptor (P61169 whole entry): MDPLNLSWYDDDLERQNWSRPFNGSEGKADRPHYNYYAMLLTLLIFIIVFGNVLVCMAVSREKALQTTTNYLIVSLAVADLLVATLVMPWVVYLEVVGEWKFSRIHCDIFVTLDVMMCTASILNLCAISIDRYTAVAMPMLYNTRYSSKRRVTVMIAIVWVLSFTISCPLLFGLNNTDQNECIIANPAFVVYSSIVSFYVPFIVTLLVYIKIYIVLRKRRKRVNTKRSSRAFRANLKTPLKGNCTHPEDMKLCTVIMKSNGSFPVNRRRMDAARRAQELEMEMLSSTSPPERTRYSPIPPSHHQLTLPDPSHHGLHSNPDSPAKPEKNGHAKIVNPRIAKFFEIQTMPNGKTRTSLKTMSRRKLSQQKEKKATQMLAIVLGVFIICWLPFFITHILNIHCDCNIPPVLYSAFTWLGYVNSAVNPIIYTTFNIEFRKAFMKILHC

`Cc1cccc2c(-c3ccc(F)cc3)cn(C3=CCN(CCN4CCNC4=O)CC3)c12`: the IC50 in assay [1] was 27 nM; in assay [2], 5.8 nM; on D(2) dopamine receptor, 530 nM.

For `Cc1ccc2c(c1)c(-c1ccc(F)cc1)cn2N1CCN(C)CC1`, the results for the IC50 in assay [1] and in assay [2] were 500 nM and 15 nM, respectively.

For the compound `Cc1ccc2c(c1)c(-c1ccc(F)cc1)c(C)n2C1=CCN(CCN2CCNC2=O)CC1`, the IC50 in assay [1] came to 1000 nM; in assay [2], 2.8 nM.

For the compound `O=C1NCCN1CCN1CCC(n2cc(-c3ccc(F)cc3)c3cc(F)ccc32)CC1`, the IC50 in assay [1] came out at 19 nM; in assay [2], 3.2 nM.

Regarding `Cc1ccc2c(c1)c(-c1ccc(F)cc1)c(C)n2C1CCN(C)CC1`, the IC50 in assay [1] is 2700 nM; in assay [2], 5.3 nM. The ED50 with Rattus norvegicus [3] was more than 30 µmol/kg; in the assay on Rattus norvegicus [4], 0.046 µmol/kg; with Rattus norvegicus [5], 0.25 µmol/kg; in the assay on Rattus norvegicus [6], 0.028 µmol/kg.

`Cc1ccc2c(c1)c(-c1ccc(F)cc1)cn2C1CCN(CCNC(=O)N(C)C)CC1`: the IC50 is 89 nM in assay [1] and 2.3 nM in assay [2].

Consider `Cc1ccc2c(c1)c(-c1ccc(F)cc1)cn2C1CCN(CCN2CCNC2=O)CC1`, for which the IC50 in assay [1] stood at 71 nM; in assay [2], 1.6 nM. The ED50 in the assay with Rattus norvegicus [3] is more than 24 µmol/kg; in the assay with Rattus norvegicus [4], 0.0041 µmol/kg; in the assay on Rattus norvegicus [5] it was 0.019 µmol/kg; in the assay on Rattus norvegicus [6] it was 0.0081 µmol/kg.

Regarding `Cc1cccc2c(-c3ccc(F)cc3)cn(C3CCN(CCN4CCNC4=O)CC3)c12`, the values for the IC50 (in assay [1]; in assay [2]; on D(2) dopamine receptor) were 23 nM, 3.6 nM and 370 nM, respectively.

For `Cc1ccc2c(c1)c(-c1ccc(F)cc1)cn2C1CCN(CCN2CCN(C(C)C)C2=O)CC1`, the IC50 in assay [1] came out at 280 nM; in assay [2], 2.7 nM. The ED50 in the assay with Rattus norvegicus [3] is more than 18 µmol/kg; with Rattus norvegicus [4] it was 0.019 µmol/kg; in the assay on Rattus norvegicus [5], 0.062 µmol/kg; in the assay with Rattus norvegicus [6], 0.014 µmol/kg.

Turning to `CC(C)N1CCN(CCN2CCC(c3cn(-c4ccc(F)cc4)c4cc(Cl)ccc34)CC2)C1=O`, the IC50 in assay [1] stood at 70 nM.

As for `Cc1cccc2c1c(-c1ccc(F)cc1)cn2C1CCN(CCN2CCNC2=O)CC1`, the IC50 in assay [1] worked out at 34 nM; in assay [2], 7.9 nM; on D(2) dopamine receptor it was 200 nM.

Consider `Cc1ccc2c(c1)c(-c1ccc(F)cc1)cn2C1=CCN(CCN2CCNC2=O)CC1`, for which the IC50 in assay [1] came to 24 nM; in assay [2] it was 1.5 nM; on D(2) dopamine receptor, 280 nM.

Consider `Cc1ccc2c(c1)c(-c1ccc(F)cc1)c(C)n2C1CCN(CCN2CCNC2=O)CC1`, for which the results for the IC50 in assay [1] and in assay [2] were 2300 nM and 3.4 nM, respectively. In addition, the ED50 in the assay on Rattus norvegicus [3] is more than 23 µmol/kg; in the assay on Rattus norvegicus [4] it was 0.038 µmol/kg; in the assay with Rattus norvegicus [5] it was 0.096 µmol/kg; in the assay on Rattus norvegicus [6], 0.0041 µmol/kg.

Regarding `Cc1ccc2c(c1)c(-c1ccc(F)cc1)cn2C1CCN(C)CC1`, the IC50 in assay [1] is 190 nM; in assay [2], 4.5 nM.

With `O=C1NCCN1CCN1CCC(n2cc(-c3ccc(F)cc3)c3cc(C(F)(F)F)ccc32)CC1`, the IC50 was 190 nM in assay [1], 9.3 nM in assay [2] and 2500 nM on D(2) dopamine receptor.

In the case of `CNC(=O)N(C)CCN1CCC(n2cc(-c3ccc(F)cc3)c3cc(C)ccc32)CC1`, the IC50 in assay [1] is 54 nM; in assay [2], 2.2 nM; on D(2) dopamine receptor, 1200 nM. Moreover, the ED50 in the assay on Rattus norvegicus [3] was more than 22 µmol/kg; with Rattus norvegicus [4], 0.004 µmol/kg; with Rattus norvegicus [5], 0.036 µmol/kg; in the assay on Rattus norvegicus [6], 0.0021 µmol/kg.

`O=C1NCCN1CCN1CCC(n2cc(-c3ccc(F)cc3)c3cc(Cl)ccc32)CC1`: the IC50 in assay [1] worked out at 67 nM; in assay [2], 5.7 nM.

For `O=C1NCCN1CCN1CCC(n2cc(-c3ccc(F)cc3)c3ccccc32)CC1`, the IC50 in assay [1] amounted to 6.3 nM; in assay [2], 3.1 nM.

In the case of `O=C1NCCN1CCN1CCC(n2cc(-c3ccc(F)cc3)c3ccc(Cl)cc32)CC1`, the IC50 in assay [1] was 11 nM; in assay [2], 1.9 nM. In addition, the ED50 with Rattus norvegicus [3] worked out at 9.3 µmol/kg; in the assay with Rattus norvegicus [5], 0.3 µmol/kg; in the assay with Rattus norvegicus [6], 0.68 µmol/kg.

For the compound `O=C1NCCN1CCN1CCC(c2cn(-c3ccc(F)cc3)c3ccc(Cl)cc23)CC1` [SERTINDOLE], the IC50 in assay [1] stood at 3.4 nM.
